Data set [1] has as its system Mus musculus. Put plainly: Tissue distribution in BDF1 female mice bearing an implanted lewis lung tumor after intravenous injection in bone at 0.25 h. Conditions: in vivo. In kind it is ADME, organism-based. The gist of the method:
(§1)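 Female BDF1 mice (18–20 g) with implanted Lewis lung tumor received the 2-14C compound by tail vein, 23–193 kBq in normal saline, reconstituted from a dry film just before use. Animals were killed at set times and tissues taken for 14C counting by combustion and liquid scintillation. Values are percent injected dose per gram wet tissue, mean ± standard deviation, six animals.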

The test system of data set [2] is Mus musculus. The data set can be described thus: Tissue distribution in BDF1 female mice bearing an implanted lewis lung tumor after intravenous injection in kidney at 0.25 h. In kind it is ADME, organism-based. Conditions: in vivo. Summed up: as §1
Data set [3] concerns Mus musculus. Put plainly: Tissue distribution in BDF1 female mice bearing an implanted lewis lung tumor after intravenous injection in skin at 0.25 h. In kind it is ADME, organism-based, Skin of body. The settings on record: in vivo. The gist of the method:
(§2)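 Female BDF₁ mice (18–20 g) carrying transplanted Lewis lung tumor received 23–193 kBq of the [2-¹⁴C]-labeled nucleoside in normal saline via tail vein. The compound was stored as a dry film and reconstituted just before use. Animals were killed at set times, and tissue ¹⁴C was measured by combustion and liquid scintillation. Values are mean ± SD % injected dose per gram of wet tissue, n = 6.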

Data set [4] has as its system Mus musculus. The data set can be described thus: Tissue distribution in BDF1 female mice bearing an implanted lewis lung tumor after intravenous injection in spleen at 0.25 h. Conditions: in vivo. In kind it is ADME, organism-based. The gist of the method: as §2
Data set [5] relates to Mus musculus. The data set can be described thus: Tissue distribution in BDF1 female mice bearing an implanted lewis lung tumor after intravenous injection in stomach at 0.5 h. Value in parentheses is organ to tumor ratio. Conditions: in vivo. In kind it is ADME, organism-based. The gist of the method:
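Female BDF₁ mice (18–20 g) with implanted Lewis lung tumor were given 23–193 kBq of the [2-¹⁴C] nucleoside in normal saline by tail vein. Tissue ¹⁴C was counted by combustion and liquid scintillation, with n = 6 per time point. The organ-to-tumor ratio was derived from the % injected dose per gram of wet tissue in the organ and in the tumor.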

Data set [6] concerns Mus musculus. The data set can be described thus: Radioactive constituent of uracil in urine at 2 hr time interval after intravenous injection into BDF1 female mice bearing lewis lung tumor. In kind it is ADME, organism-based. Conditions: in vivo. The gist of the method: (§3)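 Radiolabeled nucleoside given in normal saline by tail vein, 23–193 kBq per mouse, to female BDF1 mice (18–20 g) carrying transplanted Lewis lung tumor. Urine was collected when the animals were killed. Components were identified by reverse-phase HPLC with UV at 256 nm on urine spiked with reference compounds, matched to liquid scintillation counts of the eluate. Each is reported as a percent of total urine radioactivity.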

Data set [7] relates to Mus musculus. Put plainly: Radioactive constituent in urine at 2 hr time interval after intravenous injection into BDF1 female mice bearing lewis lung tumor. In kind it is ADME, organism-based. Conditions: in vivo. The gist of the method:
as §3

Data set [8] concerns Mus musculus. The data set can be described thus: Radioactive constituent in urine at 4 hr time interval after intravenous injection into BDF1 female mice bearing lewis lung tumor. Conditions: in vivo. In kind it is ADME, organism-based. Summed up: as §3
Data set [9] concerns Mus musculus. Put plainly: Tissue distribution in BDF1 female mice bearing an implanted lewis lung tumor after intravenous injection in bone at 0.25 h. The settings on record: in vivo. In kind it is ADME, organism-based. The gist of the method: as §1
Data set [10] deals with Mus musculus. Put plainly: Radioactive constituent of other in urine at 4 hr time interval after intravenous injection into BDF1 female mice bearing lewis lung tumor. In kind it is ADME, organism-based. The settings on record: in vivo. The gist of the method:
as §3

Data set [11] relates to Mus musculus. The data set can be described thus: Tissue distribution in BDF1 female mice bearing an implanted lewis lung tumor after intravenous injection in tumor at 1 h. In kind it is ADME, organism-based. The settings on record: in vivo. The gist of the method: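 Female BDF1 mice (18–20 g) carrying a transplanted Lewis lung tumor were given 23–193 kBq of the [2-14C]-labelled nucleoside in normal saline by tail vein. Animals were killed at set times. Tissue 14C was counted by liquid scintillation, after combustion or directly. Values are percent of injected dose per gram wet tissue, as mean ± standard deviation of six animals.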

The subject of data set [12] is Mus musculus. The data set can be described thus: Radioactive constituent of other in urine at 0.5 hr time interval after intravenous injection into BDF1 female mice bearing lewis lung tumor. In kind it is ADME, organism-based. Conditions: in vivo. The gist of the method:
as §3

The subject of data set [13] is Mus musculus. Put plainly: Tissue distribution in BDF1 female mice bearing an implanted lewis lung tumor after intravenous injection in kidney at 0.25 h. In kind it is ADME, organism-based. The settings on record: in vivo. Summed up:
as §1

Data set [14] in a line: Total urine activity excreted at 0.5 hr was estimated from the measurement of loss of tissue activity. In kind it is ADME, tissue-based.
Data set [15] relates to Mus musculus. The data set can be described thus: Radioactive constituent in urine at 0.5 hr time interval after intravenous injection into BDF1 female mice bearing lewis lung tumor. In kind it is ADME, organism-based. Conditions: in vivo. The gist of the method: as §3
In data set [16] the test system is Mus musculus. The data set can be described thus: Tissue distribution in BDF1 female mice bearing an implanted lewis lung tumor after intravenous injection in muscle at 0.25 h. In kind it is ADME, organism-based. Conditions: in vivo. Summed up:
as §2

The subject of data set [17] is Mus musculus. Put plainly: Radioactive constituent of uracil in urine at 4 hr time interval after intravenous injection into BDF1 female mice bearing lewis lung tumor. Conditions: in vivo. In kind it is ADME, organism-based. The gist of the method: as §3
Data set [18] is described as follows: Total urine activity excreted at 2 hr was estimated from the measurement of loss of tissue activity. In kind it is ADME, tissue-based.
Data set [19] deals with Mus musculus. Put plainly: Radioactive constituent of uracil in urine at 0.5 hr time interval after intravenous injection into BDF1 female mice bearing lewis lung tumor. In kind it is ADME, organism-based. Conditions: in vivo. The gist of the method: as §3
In data set [20] the test system is Mus musculus. Put plainly: Radioactive constituent of 5-fluorouracil in urine at 2 hr time interval after intravenous injection into BDF1 female mice bearing lewis lung tumor. Conditions: in vivo.
Data set [21] relates to Mus musculus. The data set can be described thus: Radioactive constituent in urine at 8 hr time interval after intravenous injection into BDF1 female mice bearing lewis lung tumor. In kind it is ADME, organism-based. Conditions: in vivo. The gist of the method:
as §3

Data set [22] concerns Mus musculus. The data set can be described thus: Radioactive constituent of 5-fluorouracil in urine at 0.5 hr time interval after intravenous injection into BDF1 female mice bearing lewis lung tumor. In kind it is ADME, organism-based. The settings on record: in vivo. The gist of the method:
as §3

Data set [23] concerns Mus musculus. Put plainly: Tissue distribution in BDF1 female mice bearing an implanted lewis lung tumor after intravenous injection in stomach at 0.25 h. In kind it is ADME, organism-based. The settings on record: in vivo. The gist of the method:
as §2

Data set [24] relates to Mus musculus. Put plainly: Tissue distribution in BDF1 female mice bearing an implanted lewis lung tumor after intravenous injection in stomach at 0.5 h. In kind it is ADME, organism-based. Conditions: in vivo. The gist of the method:
as §2

For data set [25], the system named is Mus musculus. The data set can be described thus: Tissue distribution in BDF1 female mice bearing an implanted lewis lung tumor after intravenous injection in skin at 0.25 h. In kind it is ADME, organism-based, Skin of body. The settings on record: in vivo. The gist of the method: as §2
The test system of data set [26] is Mus musculus. Put plainly: Tissue distribution in BDF1 female mice bearing an implanted lewis lung tumor after intravenous injection in skin at 2 h. In kind it is ADME, organism-based, Skin of body. Conditions: in vivo. The gist of the method:
as §2

For `O=c1[nH]c(=O)n([C@H]2O[C@@H](CO)[C@H](O)[C@H]2F)cc1Cl`, the Tissue distribution in [1] was determined as 0.77; in data set [2], 36.2; in [3], 2.24; in data set [4], 2.12; in [5], 0.75.

With `O=c1[nH]c(=O)n([C@H]2O[C@@H](CO)[C@H](O)[C@H]2F)cc1F`, the Total radioactivity is listed as 3.3% in data set [6]; 88.5% in [7]; 63.4% in data set [8]; 23% in data set [10]; 5% in data set [12]; 90.7% in data set [15]. Besides, the Total radioactivity amounted to 7.3% in [17]; 1.4% in data set [19]; 2.8% in data set [20]; 52.4% in [21]; 2.1% in data set [22]. In addition, the Tissue distribution in [9] is 1.69; in data set [11], 2.24; in data set [13], 47.4; in [16], 2.48; in data set [23], 2.18; in [24], 0.96. Also, the Tissue distribution in data set [25] stood at 3.3; in data set [26], 0.06. In addition, the figures for the Total urine activity in data set [14] and in data set [18] were 68% and 30%, respectively.

The values are drawn from ChEMBL document CHEMBL1123716, “Synthesis and tumor uptake of 5-halo-1-(2'-fluoro-2'-deoxy-beta-D-ribofuranosyl)[2-14C]uracils” (J Med Chem, 1987).
